Here are results for 1 compound from ChEMBL document CHEMBL1135479, “Design, synthesis, and evaluation of new chemosensitizers in multi-drug-resistant Plasmodium falciparum” (2002).

Assay [1] is described as follows: Fractional inhibitory concentration (FIC) tested against RCS cells, isolate from Brazil. Format: functional, Plasmodium falciparum. Put shortly:
(§1)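 Parasite growth read by [3H]hypoxanthine incorporation in erythrocytes at 0.2% parasitemia and 1% hematocrit. Medium: folate- and PABA-free RPMI-1640 with 10% heat-inactivated human plasma or Albumax. Cultures were kept at 37 °C under 5% CO2/5% O2/90% N2, with label added at 42 h and 66 h total incubation. Counts were taken after freeze-thaw harvest, IC50 came from nonlinear logistic fits, and FIC index was derived from isobologram.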

Assay [2] relates to Plasmodium falciparum. Description: In vitro anti-MDR effect in chloroquine and mefloquine resistant TM91C235 cell lines at 500 ng/ml concentration. It counts as functional. Put shortly:
(§2)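 TM91C235 P. falciparum in erythrocytes at 0.2% parasitemia and 1% hematocrit, in folate- and PABA-free RPMI-1640 with 10% heat-inactivated human plasma or Albumax. Incubated 66 h at 37 °C under 5% CO2/5% O2/90% N2, with 3H-hypoxanthine added at 42 h. Cells lysed by freezing at -70 °C and harvested; inhibition of isotope incorporation read by scintillation counting.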

In assay [3] the test system is Plasmodium falciparum. Put plainly: In vitro anti-MDR effect in mefloquine resistant TM91C235 cell lines at 5000 ng/ml concentration in the presence of 5 ng/mL mefloquine. Format: functional. Put shortly: (§3)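 Mefloquine was held at 5 ng/mL, combined with test agent. Parasites (TM91C235) were in erythrocytes at 0.2% parasitemia and 1% hematocrit, in folate/PABA-free RPMI-1640 with human plasma or Albumax. Incubation was 66 h at 37 °C in 5% CO2/5% O2/90% N2, with 3H-hypoxanthine added for the last 24 h. Incorporation was counted after freeze-lysis and harvesting.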

Assay [4] has as its system Plasmodium falciparum. Put plainly: Fractional inhibitory concentration (FIC) (1:1 combination of compound and chloroquine) was tested in Plasmodium falciparum W2 clone. It counts as functional. Put shortly:
as §1

The nature of assay [5]: Fractional inhibitory concentration (FIC) tested against Peruvian PC49 cells, isolate from South America. Format: functional, Plasmodium falciparum. Put shortly:
as §1

Assay [6] deals with Plasmodium falciparum. Description: In vitro anti-MDR effect in mefloquine resistant TM91C235 cell lines at 50 ng/ml concentration in the presence of 5 ng/mL mefloquine. It counts as functional. In a few lines:
as §3

The subject of assay [7] is Plasmodium falciparum. Description: In vitro anti-MDR effect in chloroquine resistant TM91C235 cell lines at 500 ng/ml concentration in the presence of 10 ng/mL chloroquine. Format: functional. Put shortly: (§4)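 Test agent was combined with chloroquine at 10 ng/mL. TM91C235 was cultured in erythrocytes at 0.2% parasitemia and 1% hematocrit, in folate- and PABA-free RPMI-1640, for 66 h at 37 °C under 5% CO2/5% O2/90% N2. 3H-hypoxanthine was added at 42 h, and cell suppression was taken from scintillation counts of harvested lysates.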

In assay [8] the test system is Plasmodium falciparum. Description: In vitro anti-MDR effect in chloroquine and mefloquine resistant TM91C235 cell lines at 5000 ng/ml concentration. Format: functional. In a few lines:
as §2

Assay [9] deals with Plasmodium falciparum. Description: In vitro anti-MDR effect in chloroquine resistant TM91C235 cell lines at 5000 ng/ml concentration in the presence of 10 ng/mL chloroquine. Format: functional. In a few lines: as §4
In assay [10] the test system is Plasmodium falciparum. Description: Fractional inhibitory concentration (FIC) tested against TM91C235 cells, isolate from South east Asia. Format: functional. In a few lines:
as §1

In assay [11] the test system is Plasmodium falciparum. Description: In vitro anti-MDR effect in chloroquine resistant TM91C235 cell lines at 50 ng/ml concentration in the presence of 10 ng/mL chloroquine. It counts as functional. Put shortly:
as §4

In assay [12] the test system is Plasmodium falciparum. Description: In vitro anti-MDR effect in mefloquine resistant TM91C235 cell lines at 500 ng/ml concentration in the presence of 5 ng/mL mefloquine. Format: functional. In a few lines: as §3
Assay [13] concerns Plasmodium falciparum. Description: In vitro anti-MDR effect in chloroquine and mefloquine resistant TM91C235 cell lines at 50 ng/ml concentration. Format: functional. In a few lines:
as §2

For `CCN(CC)CCCCN1c2ccccc2Sc2ccccc21`, the FIC is listed as 0.41 in assay [1], 0.23 in the assay on Plasmodium falciparum [4], 0.41 in assay [5] and 0.29 in the assay on Plasmodium falciparum [10]. For the same compound, the Suppression came out at 38% in the assay with Plasmodium falciparum [2]; 100% in the assay on Plasmodium falciparum [3]; 17% in the assay with Plasmodium falciparum [6]; 99% with Plasmodium falciparum [7]; 100% in the assay on Plasmodium falciparum [8]; 100% with Plasmodium falciparum [9]. Besides, the Suppression worked out at 31% with Plasmodium falciparum [11], 30% in the assay on Plasmodium falciparum [12] and 26% in the assay on Plasmodium falciparum [13].
